High-throughput results deposited in PubChem by The Scripps Research Institute Molecular Screening Center.
Hits are enriched below; roughly 1.9% of the tested compounds scored in any of these assays.
PLCb3 inh = inhibitors of human phospholipase C beta3; 370,000 compounds, 0.18% hits; Purified PLC-beta3, fluorogenic substrate, fluorescence; inhibition, % at 12.2 µM; in the data active means inhibition above about 11%;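 further: 0% = median of compound wells on plate and 100% = full blocker control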
HGIII-sPLA2 inh = Blocks human group III sPLA2 activity; QFRET BODIPY PC-A2 liposome hydrolysis, fluorescence; inhibition, % at 12.2 µM; 370,000 compounds, 0.56% hits; AID 743126;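 active means inhibition above mean plus 3 SD of compounds lying within the high and low control bounds, cut at about 19% in these data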;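 further: 0% = median of test compound wells and 100% = no enzyme DMSO wells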
PLC-gamma1 inh = PLC-gamma1 (human) inhibition, primary screen; 370,000 compounds, 0.84% hits; P19174; inhibition, % at 12.2 µM; purified PLC-gamma1, fluorogenic substrate, fluorescence
ASAP1 GAP inh = inhibitors of human ASAP1 ArfGAP activity; Q9ULH1; ASAP1-stimulated ARF1 GTP hydrolysis, GDP FP detection; inhibition, % at 16.5 µM; 360,000 compounds, 0.19% hits; in the data active means inhibition above about 25%;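 further: 0% = vehicle with enzyme and substrate and 100% = no enzyme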
Target sequence (Q9ULH1 325-724 limits assumed): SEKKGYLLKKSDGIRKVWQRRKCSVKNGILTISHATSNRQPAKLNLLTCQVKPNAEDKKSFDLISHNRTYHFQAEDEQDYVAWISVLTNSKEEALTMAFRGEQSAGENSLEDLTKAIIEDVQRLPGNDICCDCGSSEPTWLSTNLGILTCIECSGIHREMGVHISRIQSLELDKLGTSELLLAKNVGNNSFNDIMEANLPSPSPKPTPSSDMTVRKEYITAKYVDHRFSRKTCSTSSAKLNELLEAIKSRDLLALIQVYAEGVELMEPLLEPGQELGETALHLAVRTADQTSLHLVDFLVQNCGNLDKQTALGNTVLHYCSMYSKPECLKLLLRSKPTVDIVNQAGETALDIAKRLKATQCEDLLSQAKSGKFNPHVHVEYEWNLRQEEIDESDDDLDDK
ARFGAP1 inh = inhibits rat ARF GTPase activating protein 1. Arfgap1-stimulated ARF1 GTP hydrolysis, GDP FP detection. 360,000 compounds, 0.26% hits. inhibition, % at 16.5 µM;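 active means inhibition above a per-plate limit, mean inhibition of low control wells plus 3 SD, cut at about 25% in these data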;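 further: 0% = DMSO wells with enzyme and 100% = wells lacking Arfgap1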
Target sequence (Q62848 1-136 limits assumed): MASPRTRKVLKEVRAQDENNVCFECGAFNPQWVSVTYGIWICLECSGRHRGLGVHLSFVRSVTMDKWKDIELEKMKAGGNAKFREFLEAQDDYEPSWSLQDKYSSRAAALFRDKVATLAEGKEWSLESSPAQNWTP
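Material: rat Arfgap1 GAP domain (His6, aa 1-136), purified enzyme. Also added: human ARF1(Δ1-17)-GTP substrate. Compound dosing: 16.5 µM single point, 1.26% DMSO. Timing: enzyme reaction 120 min at 25 °C after 20 min preincubation. Signal: GDP detection by fluorescence polarization. Read-out basis: percent inhibition of GAP-stimulated GDP formation, scaled between DMSO and no-Arfgap1 medians.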
PLCg1 ctr = PLC-gamma1 inhibition, counter-screen for PLC-beta3 hits | shares compounds with PLC-gamma1 inh | purified PLC-gamma1, fluorogenic substrate, fluorescence | inhibition, % at 12.3 µM | 3,300 compounds, 3.1% hits | AID 743258
PLCb3 confirm = human PLC-beta3 inhibition, confirmation; inhibition, % at 12.3 µM; 3,300 compounds, 1% hits; purified PLC-beta3, fluorogenic substrate fluorescence; shares compounds with PLC-gamma1 inh; in the data active means inhibition above about 11%
An asterisk follows results filed as active; i = inactive; nt = no result shown. Unless noted, no stated cut-off is given here; in the data, active means inhibition above about 9.5%; inactive means the rest.

SMILES	PLCb3 inh	HGIII-sPLA2 inh	PLC-gamma1 inh	ASAP1 GAP inh	ARFGAP1 inh	PLCg1 ctr	PLCb3 confirm
COc1ccc(S(=O)(=O)Nc2ccc3c(c2)CC(=O)N([C@@H](C)CO)C[C@H](C)[C@@H](CN(C)S(=O)(=O)c2ccc(F)cc2)O3)cc1	6	-38	11*	15	5	-2	-3
Cc1cc(NC(=O)COc2cc(F)cc(F)c2)n(-c2ccccc2)n1	2	5	-1	nt	nt	nt	nt
CC1CCCC(NC(=O)COc2ncnc3ccccc23)C1C (stereo not given)	-5	15	1	-3	9	nt	nt
O=C(Nc1ccc2c(c1)Cc1ccccc1-2)NC1CCCCN(Cc2cccc(Cl)c2)C1=O (stereo not given)	2	0	0	nt	nt	nt	nt
O=C(O)CCNC(=O)c1ccc(Br)o1	6	7	12*	-5	8	-6	-4
CN1CCN(C(=O)/C(=C/c2ccccc2)c2ccccc2)CC1	9	0	9.8*	3	-5	-6	-1
COc1ccc(/C=N/N2CCN(C)CC2)cc1O	3	3	11*	10	10	5	1
Cc1[nH]c2ccccc2c1C(=O)C(=O)N1CCN(c2ccccc2F)CC1	0	-7	15*	17	4	-3	0
O=C(COc1ncnc2ccccc12)NC1CCS(=O)(=O)C1 (stereo not given)	-1	5	10*	7	1	-7	-2
Oc1c(N=NC(=S)Nc2ccccc2F)c2ccccc2n1Cc1ccc(F)cc1	10	7	10*	0	18	-2	-4
CCOc1cc(CN2CCN(c3cccc(C(F)(F)F)c3)CC2)ccc1O	6	-9	9.7*	5	16	-2	3
Cc1noc(C)c1S(=O)(=O)N(C)C[C@H]1OCc2cn(nn2)CCCC(=O)N([C@@H](C)CO)C[C@@H]1C	-2	8	1	3	-6	nt	nt
CCOC(=O)[C@@]12CCCC=C1N(CCc1ccc(Cl)cc1)C(=O)[C@H]2CC(=O)NCc1ccccc1	2	-18	3	nt	nt	nt	nt
O=C(NCCCN1CCCCC1)C1CCC(CNS(=O)(=O)c2cccc3nsnc23)CC1 (stereo not given)	-1	5	10*	-10	-7	-3	-2
CCOc1cc(CNCC2CCCN2CC)cc(Cl)c1OC (stereo not given)	1	12	12*	2	7	-1	-1
CCOC(=O)Cn1c(C)cc(=O)c2cccc(C)c21	1	6	-2	2	6	nt	nt
CCC(=O)NCCc1nc2ccccc2n1Cc1ccc(C)cc1	-2	4	19*	13	0	-8	-5
CCOC(=O)NN1C(=O)c2ccccc2NC1C (stereo not given)	i	-2	-478	8	14	nt	nt
Cc1ccc(C(=O)N2CCN(S(=O)(=O)c3ccc(C)c([N+](=O)[O-])c3)C2)cc1	7	-3	10*	16	-12	-2	-1
CC(C)C[C@H]1COc2cc(Br)ccc2S(=O)(=O)N1Cc1cn(Cc2ccc(F)cc2)nn1	2	1	-2	nt	nt	nt	nt
COC(=O)C(C)(C)ONC(=O)Nc1ccccc1Cl	-1	1	0	-2	4	nt	nt
COc1cccc(NC(=S)Nc2ccc(O)cc2)c1	-10	6	-4	9	16	nt	nt
O=C(NCc1ccc(F)c(F)c1)C1CCCN(c2nc3ccccc3o2)C1 (stereo not given)	-6	9	4	nt	nt	nt	nt
O=C([C@@H]1C[C@H]1c1ccccc1)N1CC[C@H]2[C@H](CCCN2Cc2ccc(F)cc2)C1	-2	6	3	nt	nt	nt	nt
CNc1nc(C)nc(N/N=C/c2ccccc2)n1	7	14	11*	-1	-6	-2	-3
SMILES	PLCb3 inh	HGIII-sPLA2 inh	PLC-gamma1 inh	ASAP1 GAP inh	ARFGAP1 inh	PLCg1 ctr	PLCb3 confirm
O=C(NCC(=O)N1CCc2ccccc2C1)c1ccc(Cl)cc1Cl	2	0	12*	-6	3	-8	-3
N=c1sccn1CC(=O)NCCc1ccc(Cl)cc1	3	2	10*	10	3	-8	-7
Cc1cccc(C)c1NC(=O)C1CCCN1S(=O)(=O)c1cccc2cccnc12 (stereo not given)	3	4	3	nt	nt	nt	nt
COc1cccc(NC(=O)C(Sc2nnc(-c3ccncc3)n2-c2ccc(Cl)cc2)c2ccccc2)c1 (stereo not given)	4	-22	11*	14	11	0	-1
CCc1ccccc1NC(=O)NNC(=O)c1ccc2ccccc2c1O	-29	12	-13	-1	-5	nt	nt
COC(=O)CSc1nnc2n1C(C)(C)Cc1ccccc1-2	1	12	-3	6	5	nt	nt
O=C(CN1CCc2onc(-c3cccc(-n4cc(CO)nn4)c3)c2C1=O)N1CCOCC1	0	1	-1	nt	nt	nt	nt
CCC1Oc2ccccc2N(CC(=O)N2CCCC2)C1=O (stereo not given)	8	-4	9.7*	-15	0	-2	0
COc1ccc(N2CCN(C(=O)CCCn3c(=O)[nH]c4cc(Cl)ccc4c3=O)CC2)cc1	7	5	11*	6	3	-12	-8
CN1Cc2cc(C(=O)c3ccccc3O)cnc2NC1=O	-29	-2	-16	1	2	nt	nt
CC1CCC2(CC1)CCN(CCCOC(=O)Nc1cccc(C(F)(F)F)c1)C2=O (stereo not given)	-2	0	-2	nt	nt	nt	nt
CCOc1cc(CNCCc2ccccc2)ccc1OCC(=O)NC(C)(C)C	-9	-14	9.9*	-2	12	-1	3
C#CCNC(=O)C[C@@H]1C(=O)N(Cc2ccc(OC)cc2)/C2=C/CCCCC[C@@]21C(=O)OCC	-1	5	-1	nt	nt	nt	nt
C=C(C)C#CCNCc1ccccc1	0	10	-2	nt	nt	nt	nt
Nc1cc2ccccc2cc1NS(=O)(=O)N1CCCCC1	-12	-10	-9	1	-2	nt	nt
O=C(NC(=S)Nc1ccccc1[N+](=O)[O-])c1ccccc1Cl	-2	8	2	1	7	nt	nt
CCN(CC)c1nc2c(c(=O)[nH]c(=O)n2C)n1Cc1ccccc1Cl	2	2	6	13	-3	nt	nt
COc1ccc(CN2C(C(=O)NC3CCCC3)CSCCS2(=O)=O)cc1 (stereo not given)	2	14	4	nt	nt	nt	nt
CCOC(=O)N1CCN(C(=O)C[C@H]2C[C@@]3(C(=O)OC)C(=C[C@H](COCc4ccccc4)O[C@@H]3C)N(Cc3ccc4c(c3)OCO4)C2=O)CC1	5	-5	1	-1	3	nt	nt
CC(C)c1onc(C(=O)N2CCCCCC2)c1[N+](=O)[O-]	4	6	15*	-12	-2	-3	-1
